# Source: PubChem BioAssay
# The list is not random: actives were taken first. Their share in the collection is about 3.1%.
# SENP8 block-1: blocks the human protease SENP8; Q96LD8; purified SENP8, Z-RLRGG-aminoluciferin cleavage, luminescence; inhibition, % at 10 µM; actives 1.2% (n = 330,000); AID 2540; in the data active = inhibition above about 50%
# SENP6 inh: inhibitors of human SENP6 protease. Recombinant SENP6 catalytic domain, aminoluciferin luminescence. inhibition, % at 10 µM. actives 1.8% (n = 330,000). AID 2599;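 active = inhibition above about 50% at the single tested dose, limit read from the data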;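 note: plate controls were DMSO wells with enzyme for no effect and DMSO wells lacking enzyme for full effect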
# SENP8 block-2: SENP8 (human) protease inhibition | AID 602440 | inhibition, % at 20 µM | recombinant SENP8, Nedd8 substrate fluorescence | actives 0.64% (n = 360,000); in the data active = inhibition mostly above about 40%, no sharp cut-off; inactive = mostly below about 27%
# SENP7 inh: SENP7 protease inhibition; inhibition, % at 5 µM; AID 434973; recombinant SENP7, Z-RLRGG-aminoluciferin luminescence, 40 min; Q9BQF6; actives 1.5% (n = 330,000);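 active = inhibition above about 50% at the single test dose, limit read from the data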;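 note: plate controls were DMSO with enzyme for no effect and no enzyme buffer wells for full effect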
# Target sequence (Q9BQF6 706-1050 limits assumed): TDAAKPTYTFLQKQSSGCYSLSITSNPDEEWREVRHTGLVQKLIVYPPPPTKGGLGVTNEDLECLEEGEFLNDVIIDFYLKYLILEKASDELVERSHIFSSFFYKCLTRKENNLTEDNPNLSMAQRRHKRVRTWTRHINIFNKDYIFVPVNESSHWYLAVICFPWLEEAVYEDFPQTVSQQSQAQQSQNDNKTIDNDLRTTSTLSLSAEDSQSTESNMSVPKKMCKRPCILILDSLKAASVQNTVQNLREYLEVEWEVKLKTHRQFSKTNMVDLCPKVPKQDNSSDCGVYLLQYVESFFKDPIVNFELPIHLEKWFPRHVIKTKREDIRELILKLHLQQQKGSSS
# UBC13 polyUb: human UBC13 polyubiquitination inhibition | P61088 | UBC13 polyubiquitin chain formation, TR-FRET | inhibition, % at 20 µM | actives 0.47% (n = 330,000); in the data active = inhibition above about 45%, passing the limit was not always enough; inconclusive = no clear call, values can overlap the other calls
# Apaf-1 inh: blocks human Apaf-1 apoptosome activity | O14727 | reconstituted apoptosome caspase-3 activity, DEVD-Rh110 fluorescence | inhibition, % at 20 µM | actives 0.71% (n = 330,000) | AID 489030; active = inhibition of at least 40% at 20 µM;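 note: plate controls were DMSO wells for no effect and DEVD-CHO caspase inhibitor wells for full effect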
#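 Material: reconstituted apoptosome with Apaf-1, cytochrome c, caspase-9, procaspase-3, dATP; medium: pH 7.5 Hepes buffer with CHAPS, BSA, DTT; also added: cytochrome c and DEVD-Rh110 substrate; timing: 30 min plus 50 min, RT; signal: Rh110 fluorescence intensity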
# Casp3 counter: caspase-3 inhibition (UBC13 counter-screen); shares compounds with UBC13 polyUb; Recombinant caspase-3, Caspase-Glo 3/7 luminescence, 60 min; actives 4% (n = 1,400); inhibition, % at 20 µM;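 active = mean inhibition across replicates above about 26%, limit read from the data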;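 note: plate controls were DMSO with caspase-3 for no effect and DMSO wells lacking enzyme for full effect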
# Target sequence (P42574 whole entry, looked up): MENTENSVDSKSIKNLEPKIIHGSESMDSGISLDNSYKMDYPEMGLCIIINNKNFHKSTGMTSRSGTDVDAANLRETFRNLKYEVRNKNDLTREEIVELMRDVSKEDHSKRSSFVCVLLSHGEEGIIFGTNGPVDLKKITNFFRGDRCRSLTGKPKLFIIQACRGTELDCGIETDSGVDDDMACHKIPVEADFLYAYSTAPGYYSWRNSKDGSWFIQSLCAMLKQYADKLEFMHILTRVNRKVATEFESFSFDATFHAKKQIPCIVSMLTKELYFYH
# UBC13 conf: confirmation of human UBC13 polyubiquitin inhibitors; shares compounds with UBC13 polyUb; UBC13 polyubiquitination, TR-FRET, biochemical; inhibition, % at 10 µM; actives 68% (n = 1,400); in the data active = inhibition above about 45%; inconclusive = no clear call, values can overlap the other calls
# Starred values were filed as active, the others as inactive; u = inconclusive; x = not tested or not shown.
SMILES,SENP8 block-1,SENP6 inh,SENP8 block-2,SENP7 inh,UBC13 polyUb,Apaf-1 inh,Casp3 counter,UBC13 conf
CCCCCCCCN1C(=O)[C@H](CC(=O)NCc2ccc(C)o2)C[C@@]2(C(=O)OC)CCCCC=C12,x,x,13.1,x,x,x,x,x
CC(C)N1CC2(CC(c3ccccc3C(F)(F)F)=NO2)CN1C(=O)c1ccco1 (stereo not drawn),x,x,2.5,x,x,x,x,x
CC(=O)Nc1ccc(N/C=C/C(=O)c2ccc(Br)cc2)cc1,-9.6,6.3,-43.5,2.0,-6.3,11.8,x,x
CCCCCCn1cc(CN2CC(N3CCN(Cc4ccccc4F)CC3)CS2(=O)=O)nn1 (stereo not drawn),x,x,5.9,x,x,x,x,x
COC(=O)CSc1nnc(CNS(=O)(=O)c2ccc(Br)cc2)n1C,-0.5,-7.6,15.5,0.4,6.7,-17.6,x,x
COc1ccccc1NS(=O)(=O)c1cccc(C(=O)N/N=C/c2c(CO)cnc(C)c2O)c1,-0.2,2.9,-184.6,4.7,72.3*,-3.1,0.7,19.4
CCOc1ccc(-c2ncncc2-c2ccccc2OC)c(O)c1,2.5,22.3,3.2,9.9,2.7,15.6,x,x
NS(=O)(=O)c1ccc(S(=O)(=O)N2CCCC(c3ccccc3)C2)cc1 (stereo not drawn),x,x,12.6,x,x,x,x,x
COc1ccc(C2CCCCC2SCC(=O)O)cc1OC (stereo not drawn),x,x,15.3,x,x,x,x,x
Cc1ccc(OCC(=O)NNC(=S)NC(=O)C2CC2)c(C)c1,4.2,7.6,9.3,-9.3,85.1*,-4.6,1.9,105.6*
COc1ccc(-n2nc(C(=O)NCc3cc(OC)ccc3OC)c3c4ccccc4n(C)c3c2=O)cc1,-5.4,17.3,-406.3,2.0,47.4*,-11.0,2.1,u
CC1CN(S(=O)(=O)c2cccc(C(=O)N(Cc3nnc(-c4ccccc4Cl)o3)C3CC3)c2)CC(C)O1 (stereo not drawn),-5.2,-6.8,-1.4,8.0,50.6*,29.2,-2.1,85.6*
Cc1cc(F)cc(-c2cc(C(=O)NCc3ccccn3)[nH]n2)c1,x,x,-0.7,x,x,x,x,x
Cc1ccc(NC(=O)/C(=C\c2ccc([N+](=O)[O-])cc2)NC(=O)c2ccccc2)cc1,-1.1,-4.2,25.5,-1.2,-14.3,12.5,x,x
COc1ccc(C(=O)N2CCC2(C)C(=O)O)cc1C(F)(F)F (stereo not drawn),x,x,12.8,x,x,x,x,x
CCOC(=O)c1ccc(NC(=O)c2nc[nH]c2C(=O)NCCCCCNC(=O)OC(C)(C)C)cc1,-5.9,-2.3,10.0,-2.4,45.3*,34.8,-1.8,21.7
C[C@H](NC(=O)c1ccccc1Cl)C(=O)OCc1cn2cc(Cl)ccc2n1,1.5,-11.6,2.0,4.4,106.0*,8.1,5.8,4.4
CCS(=O)(=O)c1ccc2oc(Nc3ccc(C(C)(C)C)cc3)nc2c1,-2.4,-16.1,-4.9,4.4,8.6,17.1,x,x
Cc1cccc(Nc2cc(C)c3c(O)cccc3n2)c1C,-10.5,4.0,-320.8,-2.2,74.2*,27.1,-0.2,58.0*
CC1CCCC(NC(=O)CSc2ncnc3ccccc23)C1C (stereo not drawn),-1.3,-6.6,-60.1,6.8,45.8*,-1.0,3.3,34.2
FC(F)(F)c1ccc(Cl)c(Nc2nnc(-c3ccncc3)s2)c1,x,x,-338.4,x,x,x,x,x
CC(C)(C)OC(=O)N1CCC(c2cc(=O)n3[nH]cc(C(=O)Nc4ccc(F)c(Cl)c4)c3n2)CC1,-5.8,-3.6,-120.3,9.6,-18.8,35.7,x,x
COc1ccc(-c2nc(-c3cccnc3)no2)cc1OC,5.1,11.5,-13.8,23.5,4.1,-22.5,x,x
COc1ccc2nc3n(c(=O)c2c1)-c1ncccc1C(=O)NC3CC(C)C (stereo not drawn),x,x,2.8,x,x,x,x,x
NC(N)=N/N=C/c1ccc2cccc(OCc3ccccc3)c2n1,-11.4,-16.6,-426.2,11.6,50.1*,4.4,-0.6,41.2
SMILES,SENP8 block-1,SENP6 inh,SENP8 block-2,SENP7 inh,UBC13 polyUb,Apaf-1 inh,Casp3 counter,UBC13 conf
CC(=O)C1=CCC(c2cccc3ccccc23)N(S(=O)(=O)c2ccc(C)cc2)C1 (stereo not drawn),x,x,15.9,x,x,x,x,x
C#CCOCCOCCOCCNc1nc(N2CCN(C(=O)[C@H](CCCN=C(N)N)n3cc(C(N)[C@H](C)CC)nn3)CC2)nc(N2CCN(C(=O)[C@H](CCCN=C(N)N)n3cc(C(N)[C@@H](C)CC)nn3)CC2)n1 (stereo partly drawn),-11.8,-29.2,17.7,-8.5,73.7*,35.7,-1.2,56.5*
NC(=O)c1nsc(C(=O)N(c2cccc(F)c2)C(C(=O)NC2CCCC2)c2ccco2)c1N (stereo not drawn),1.1,-3.2,-283.2,-6.5,53.0*,2.0,-0.9,33.2
CCOC(=O)[C@]12CCCC=C1N(CCC1=CCCCC1)C(=O)[C@H](CC(=O)N1CCN(C(=O)C3CC3)CC1)C2,x,x,35.0,x,x,x,x,x
O=c1oc2ccccc2cc1-c1ccc(O)cc1O,-1.4,-14.7,-242.6,7.9,2.5,3.3,x,x
c1ccc(-c2cnnc(-c3ccccn3)n2)cc1,17.1,17.5,25.9,17.7,2.1,-2.7,x,x
CCN(c1ccccc1)S(=O)(=O)c1cc(NC(=O)Nc2ccccc2C#N)ccc1Cl,-6.8,8.5,-10.3,3.6,-3.9,13.3,x,x
COc1ccc(C2/C(=C(/O)c3ccc(Br)cc3)C(=O)C(=O)N2C)cc1 (stereo not drawn),16.2,5.0,-3.5,3.2,-7.1,-12.3,x,x
CCCCCCCCN1C(=O)[C@H](CC(=O)NCCc2ccccc2OC)C[C@@]2(C(=O)OC)CC(C)(C)CC=C12,x,x,7.0,x,x,x,x,x
NC(=O)c1ccsc1NC(=O)c1cccs1,-1.5,-12.1,-105.5,3.0,-9.3,9.4,x,x
CC[C@H](C)[C@@H](CN[C@H](C)CNC)NCCC(c1ccccc1)c1ccccc1,-4.6,-18.1,24.1,-1.4,54.8*,8.9,-4.0,37.1
CCC[C@H]1CN(Cc2cccnc2)C(=O)[C@@H]1CC(=O)Nc1ccc(Br)cc1,x,x,17.3,x,x,x,x,x
Oc1cc(Nc2ccncc2)cc2cccnc12,-4.2,-19.4,-45.0,1.7,103.5*,-3.8,-1.5,108.9*
CCCCN(C)c1c(C)nc2ccc(C(=O)NCCCn3ccnc3)cn12,x,x,1.9,x,x,x,x,x
